Assay results as given in ChEMBL document CHEMBL2321850, “Fragment-based discovery of 8-hydroxyquinoline inhibitors of the HIV-1 integrase-lens epithelium-derived growth factor/p75 (IN-LEDGF/p75) interaction” (J Med Chem, 2013).

Columns and labels:
[1] = system: LNCaP; experiment: Cytotoxicity against human LNCAP cells assessed as inhibition of cell proliferation after 72 hrs by MTT assay; format: cell-based
[2] = system: MT4; experiment: Cytotoxicity against human MT4 cells assessed as cell viability after 72 hrs by MTT assay; format: cell-based; settings: mt4, 72 h
Procedure, shortened: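 MT-4 cells exposed to fivefold serial dilutions of compound run in parallel with the antiviral MTT cytopathic-effect assay; CC50 taken as the concentration killing 50% of MT-4 cells.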

[3] = system: Human immunodeficiency virus 1; experiment: Inhibition of HIV-1 FLAG-6x-His-tagged integrase interaction to FLAG-tagged LEDGF/p75 at 10 uM preincubated for 30 mins prior to LEDGF/p75 addition measured after 60 mins by quenching assay
[4] = molecular target: T1, Human immunodeficiency virus type 1 integrase (Human immunodeficiency virus 1, UniProt Q7ZJM1); experiment: Inhibition of HIV-1 integrase 3'-processing activity
T1 sequence (Q7ZJM1 whole entry): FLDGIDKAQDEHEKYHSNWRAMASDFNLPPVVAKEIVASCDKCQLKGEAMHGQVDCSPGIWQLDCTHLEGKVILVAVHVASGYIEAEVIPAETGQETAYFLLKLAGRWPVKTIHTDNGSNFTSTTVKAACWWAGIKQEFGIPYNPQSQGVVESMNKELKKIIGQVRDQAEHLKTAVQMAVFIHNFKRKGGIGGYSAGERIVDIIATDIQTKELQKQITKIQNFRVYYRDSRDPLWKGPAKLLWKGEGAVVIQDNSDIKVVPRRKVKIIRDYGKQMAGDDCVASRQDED

[5] = Inhibition of HIV-1 His6-tagged integrase interaction to FLAG-tagged LEDGF/p75 preincubated for 30 mins prior to LEDGF/p75 addition measured after 60 mins by alphascreen assay; design: species or system Human immunodeficiency virus 1
Procedure, shortened: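 His6-tagged IN (300 nM final) preincubated with compound (20 µM final) 30 min at 4 °C, then FLAG-LEDGF/p75 (300 nM final) added for 60 min at 4 °C; Ni-chelate donor and anti-FLAG acceptor beads (20 µg/mL each) added, 1 h at 30 °C, light-protected; acceptor-bead emission read.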

[6] = molecular target: T1, Human immunodeficiency virus type 1 integrase; experiment: Inhibition of HIV-1 integrase strand transfer activity
[7] = system: Human immunodeficiency virus; experiment: Antiviral activity against HIV infected human MT4 cells assessed as decrease of virus-induced cytopathic effect after 72 hrs by MTT assay; format: functional, organism-based; settings: Human immunodeficiency virus 1, MT4, 72 h
Procedure, shortened: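 MT-4 cells infected with 100 to 300 CCID50 of HIV (CCID50 from virus-stock titration on MT-4) in presence of fivefold serial compound dilutions; protection from viral cytopathic effect read by MTT; EC50 = concentration giving 50% protection. CC50 in MT-4 cells measured in parallel.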

[8] = Cytotoxicity against human LNCAP cells assessed as growth inhibition at 10 uM after 72 hrs by MTT assay; format: cell-based; settings: read-out: Activity
[9] = Selectivity index, ratio of CC50 for human MT4 cells to EC50 for HIV infected human MT4 cells; format: toxicity, cell-based; settings: MT4 cells (CC50) and HIV-infected MT4 cells (EC50)
Procedure, shortened: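 MT-4 cells infected with 100 to 300 CCID50 of HIV in the presence of fivefold serial compound dilutions. Protection against virus-induced cytopathic effect was read by MTT to give EC50. CC50 came from parallel MTT viability testing of uninfected MT-4 cells. Selectivity index was calculated as CC50/EC50.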

| Compound | CC50 [1] | CC50 [2] | inhibition [3] | IC50 [4] | IC50 [5] | IC50 [6] | EC50 [7] | inhibition at 72 h, 10 µM [8] | selectivity ratio [9] |
| --- | --- | --- | --- | --- | --- | --- | --- | --- | --- |
| Cc1cccnc1NCc1ccc(O)c2ncccc12 | > 10 µM | 11 µM | < 50% | > 20 µM | 3.5 µM | > 20 µM | > 11 µM | – | – |
| CCOC(=O)C1CCCN(Cc2ccc(O)c3ncccc23)C1 (stereo not drawn) | > 10 µM | 9 µM | < 50% | > 20 µM | 2 µM | > 20 µM | > 9 µM | – | – |
| Oc1ccccc1C(Nc1nccs1)c1ccc2cccnc2c1O (stereo not drawn) | 2.4 µM | – | < 50% | > 20 µM | 4.7 µM | > 20 µM | – | – | – |
| Oc1ccc(Cl)c2cccnc12 [CLOXYQUIN] | 5 µM | – | < 50% | > 20 µM | 3.6 µM | > 20 µM | – | – | – |
| Oc1ccc(CN2CCCCC2)c2cccnc12 | > 10 µM | 9 µM | < 50% | > 20 µM | 0.4 µM | > 20 µM | > 9 µM | – | – |
| CC(=O)NC(c1ccccc1)c1cc(Cl)c2cccnc2c1O (stereo not drawn) | 0.74 µM | – | < 50% | > 20 µM | 3 µM | > 20 µM | – | – | – |
| CCCC(=O)NC(c1ccc(OC)cc1)c1ccc2cccnc2c1O (stereo not drawn) | 0.62 µM | – | < 50% | > 20 µM | 4 µM | > 20 µM | – | – | – |
| Cc1ccc(S(=O)(=O)NC(=O)Oc2cccc3cccnc23)cc1 | > 10 µM | 2 µM | < 50% | > 20 µM | 1.7 µM | > 20 µM | > 2 µM | 13% | – |
| Cc1cccc(NCc2ccc(O)c3ncccc23)c1 | > 10 µM | 9 µM | < 50% | > 20 µM | 4 µM | > 20 µM | > 9 µM | – | – |
| CCOC(=O)C1CCN(Cc2ccc(O)c3ncccc23)CC1 | > 10 µM | – | < 50% | > 20 µM | 2.2 µM | > 20 µM | – | – | – |
| Oc1ccc(CN2CCN(Cc3ccccc3)CC2)c2cccnc12 | > 10 µM | 11 µM | < 50% | > 20 µM | 2.2 µM | > 20 µM | > 11 µM | – | – |
| Cc1ccccc1NCc1ccc(O)c2ncccc12 | > 10 µM | 9 µM | < 50% | > 20 µM | 1.4 µM | > 20 µM | > 9 µM | 0% | – |
| CCC(=O)NC(c1ccco1)c1cc(Cl)c2cccnc2c1O (stereo not drawn) | 0.72 µM | – | < 50% | > 20 µM | 4 µM | > 20 µM | – | – | – |
| Cc1cccc(NCc2ccc(O)c3ncccc23)n1 | > 10 µM | 2 µM | < 50% | > 20 µM | 2.8 µM | > 20 µM | > 2 µM | – | – |
| Cc1ccc(NCc2ccc(O)c3ncccc23)cc1C | > 10 µM | 33.5 µM | < 50% | > 20 µM | 4.6 µM | > 20 µM | 17.9 µM | – | 2 |
| Oc1ccc(CNc2cccc(C(F)(F)F)c2)c2cccnc12 | > 10 µM | 10 µM | < 50% | > 20 µM | 2.9 µM | > 20 µM | > 10 µM | – | – |
| COc1cccc(NCc2ccc(O)c3ncccc23)c1 | 5 µM | – | < 50% | > 20 µM | 3.2 µM | > 20 µM | – | – | – |
| Oc1ccc(Cc2ccc(O)c3ncccc23)c2cccnc12 | 0.1 µM | – | < 50% | > 20 µM | 2 µM | > 20 µM | – | – | – |
| O=C(CC(Sc1cccc2cccnc12)c1ccc(OC(F)F)cc1)c1ccco1 (stereo not drawn) | 0.8 µM | 2 µM | < 50% | > 20 µM | 3 µM | > 20 µM | > 2 µM | 73% | – |
| Oc1c(Cl)cc(Cl)c2cccnc12 [CHLOROXINE] | 2.5 µM | – | < 50% | > 20 µM | 4.3 µM | > 20 µM | – | – | – |
| CCOc1ccc(NCc2ccc(O)c3ncccc23)cc1 | > 10 µM | 11 µM | < 50% | > 20 µM | 4 µM | > 20 µM | > 11 µM | – | – |
